Test results taken from ChEMBL document CHEMBL5376013, “Design, synthesis and biological evaluation of novel morpholinopyrimidine-5-carbonitrile derivatives as dual PI3K/mTOR inhibitors” (RSC Med Chem, 2024).

Key:
Type in all cases: functional
Conditions in all cases: read-out: GI
[1] = tested on: DU-145; test: Antitumor activity against human DU-145 cells assessed as growth inhibition at 10 uM relative to control
In short: (§1)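 After drug addition, plates were incubated 48 h at 37 °C under 5% CO2. Adherent cells were fixed with cold TCA (10% final, 60 min, 4 °C) and suspension cells with 16% final TCA. Staining used 0.4% SRB in 1% acetic acid, solubilized in 10 mM trizma, read at A515. Percent growth was calculated from time-zero, control and treated absorbances.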

[2] = tested on: NCI/ADR-RES; test: Antitumor activity against human NCI-ADR-RES cells assessed as growth inhibition at 10 uM relative to control; in short: as §1
[3] = tested on: 786-0; test: Antitumor activity against human 786-0 cells assessed as growth inhibition at 10 uM relative to control; in short: as §1
[4] = tested on: SNB-75; test: Antitumor activity against human SNB-75 cells assessed as growth inhibition at 10 uM relative to control
In short: (§2)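 Drug exposure 48 h at 37 °C, 5% CO2. Adherent cells fixed with cold TCA (10% final), suspension cells with TCA (16% final). Stained with 0.4% SRB in 1% acetic acid, dissolved in 10 mM Tris, A515. Growth relative to time-zero and untreated control.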

[5] = tested on: UACC-62; test: Antitumor activity against human UACC-62 cells assessed as growth inhibition at 10 uM relative to control; in short: as §2
[6] = tested on: SK-MEL-2; test: Antitumor activity against human SK-MEL-2 cells assessed as growth inhibition at 10 uM relative to control; in short: as §1
[7] = tested on: RXF 393; test: Antitumor activity against human RXF 393 cells assessed as growth inhibition at 10 uM relative to control; in short: as §1
[8] = tested on: MDA-MB-231; test: Antitumor activity against human MDA-MB-231 cells assessed as growth inhibition at 10 uM relative to control; in short: as §1
[9] = tested on: SK-MEL-5; test: Antitumor activity against human SK-MEL-5 cells assessed as growth inhibition at 10 uM relative to control; in short: as §2
[10] = tested on: SF-295; test: Antitumor activity against human SF-295 cells assessed as growth inhibition at 10 uM relative to control; in short: as §1
[11] = tested on: SW-620; test: Antitumor activity against human SW-620 cells assessed as growth inhibition at 10 uM relative to control; in short: as §2
[12] = tested on: MDA-MB-468; test: Antitumor activity against human MDA-MB-468 cells assessed as growth inhibition at 10 uM relative to control; in short: as §1
[13] = tested on: HL-60; test: Antitumor activity against human HL-60 cells assessed as growth inhibition at 10 uM relative to control; in short: as §1
[14] = tested on: RPMI-8226; test: Antitumor activity against human RPMI-8226 cells assessed as growth inhibition at 10 uM relative to control; in short: as §1
[15] = tested on: SF-268; test: Antitumor activity against human SF-268 cells assessed as growth inhibition at 10 uM relative to control; in short: as §1
[16] = tested on: MCF7; test: Antitumor activity against human MCF7 cells assessed as growth inhibition at 10 uM relative to control; in short: as §1
[17] = tested on: HT-29; test: Antitumor activity against human HT-29 cells assessed as growth inhibition at 10 uM relative to control; in short: as §1
[18] = tested on: IGROV-1; test: Antitumor activity against human IGROV-1 cells assessed as growth inhibition at 10 uM relative to control; in short: as §1
[19] = tested on: HCT-15; test: Antitumor activity against human HCT-15 cells assessed as growth inhibition at 10 uM relative to control; in short: as §1
[20] = tested on: SF-539; test: Antitumor activity against human SF-539 cells assessed as growth inhibition at 10 uM relative to control; in short: as §1
[21] = tested on: A549; test: Antitumor activity against human A549 cells assessed as growth inhibition at 10 uM relative to control; in short: as §1
[22] = tested on: COLO 205; test: Antitumor activity against human COLO 205 cells assessed as growth inhibition at 10 uM relative to control; in short: as §1
[23] = tested on: LOX IMVI; test: Antitumor activity against human LOX IMVI cells assessed as growth inhibition at 10 uM relative to control; in short: as §1
[24] = tested on: U-251; test: Antitumor activity against human U-251 cells assessed as growth inhibition at 10 uM relative to control; in short: as §2
[25] = tested on: SN12C; test: Antitumor activity against human SN12C cells assessed as growth inhibition at 10 uM relative to control; in short: as §2
[26] = tested on: HOP-62; test: Antitumor activity against human HOP-62 cells assessed as growth inhibition at 10 uM relative to control; in short: as §1
[27] = tested on: CCRF-CEM; test: Antitumor activity against human CCRF-CEM cells assessed as growth inhibition at 10 uM relative to control; in short: as §1
[28] = tested on: NCI-H226; test: Antitumor activity against human NCI-H226 cells assessed as growth inhibition at 10 uM relative to control; in short: as §1
[29] = tested on: ACHN; test: Antitumor activity against human ACHN cells assessed as growth inhibition at 10 uM relative to control; in short: as §1
[30] = tested on: UO-31; test: Antitumor activity against human UO-31 cells assessed as growth inhibition at 10 uM relative to control; in short: as §2
[31] = tested on: MDA-MB-435; test: Antitumor activity against human MDA-MB-435 cells assessed as growth inhibition at 10 uM relative to control; in short: as §1
[32] = tested on: CAKI-1; test: Antitumor activity against human CAKI-1 cells assessed as growth inhibition at 10 uM relative to control; in short: as §1
[33] = tested on: HCT-116; test: Antitumor activity against human HCT-116 cells assessed as growth inhibition at 10 uM relative to control; in short: as §1
[34] = tested on: NCI-H522; test: Antitumor activity against human NCI-H522 cells assessed as growth inhibition at 10 uM relative to control; in short: as §1
[35] = tested on: A498; test: Antitumor activity against human A498 cells assessed as growth inhibition at 10 uM relative to control; in short: as §1
[36] = tested on: K562; test: Antitumor activity against human K562 cells assessed as growth inhibition at 10 uM relative to control; in short: as §1
[37] = tested on: Malme-3M; test: Antitumor activity against human Malme-3M cells assessed as growth inhibition at 10 uM relative to control; in short: as §1
[38] = tested on: MOLT-4; test: Antitumor activity against human MOLT-4 cells assessed as growth inhibition at 10 uM relative to control; in short: as §1
[39] = tested on: OVCAR-8; test: Antitumor activity against human OVCAR-8 cells assessed as growth inhibition at 10 uM relative to control; in short: as §1
[40] = tested on: T47D; test: Antitumor activity against human T47D cells assessed as growth inhibition at 10 uM relative to control; in short: as §2
[41] = tested on: NCI-H23; test: Antitumor activity against human NCI-H23 cells assessed as growth inhibition at 10 uM relative to control; in short: as §1
[42] = tested on: TK-10; test: Antitumor activity against human TK-10 cells assessed as growth inhibition at 10 uM relative to control; in short: as §2
[43] = tested on: Hs-578T; test: Antitumor activity against human Hs-578T cells assessed as growth inhibition at 10 uM relative to control; in short: as §1
[44] = tested on: SR; test: Antitumor activity against human SR cells assessed as growth inhibition at 10 uM relative to control; in short: as §2
[45] = tested on: SK-OV-3; test: Antitumor activity against human SK-OV-3 cells assessed as growth inhibition at 10 uM relative to control; in short: as §2
[46] = tested on: HOP-92; test: Antitumor activity against human HOP-92 cells assessed as growth inhibition at 10 uM relative to control; in short: as §1

SMILES: N#Cc1c(-c2ccc(Cl)cc2)nc(N/N=C/c2ccc[nH]2)nc1N1CCOCC1
- inhibition of growth at 10 µM [1]: 15.8%
- inhibition of growth at 10 µM [2]: 15.5%
- inhibition of growth at 10 µM [3]: 76.1%
- inhibition of growth at 10 µM [4]: < 1%
- inhibition of growth at 10 µM [5]: 12%
- inhibition of growth at 10 µM [6]: < 1%
- inhibition of growth at 10 µM [7]: < 1%
- inhibition of growth at 10 µM [8]: 20.3%
- inhibition of growth at 10 µM [9]: 14.8%
- inhibition of growth at 10 µM [10]: 41.6%
- inhibition of growth at 10 µM [11]: 10.8%
- inhibition of growth at 10 µM [12]: 21.8%
- inhibition of growth at 10 µM [13]: 97.7%
- inhibition of growth at 10 µM [14]: 93.6%
- inhibition of growth at 10 µM [15]: 53.8%
- inhibition of growth at 10 µM [16]: < 29.3%
- inhibition of growth at 10 µM [17]: 33.8%
- inhibition of growth at 10 µM [18]: 32.6%
- inhibition of growth at 10 µM [19]: 21.1%
- inhibition of growth at 10 µM [20]: 66.6%
- inhibition of growth at 10 µM [21]: 45.6%
- inhibition of growth at 10 µM [22]: 18.4%
- inhibition of growth at 10 µM [23]: 12.2%
- inhibition of growth at 10 µM [24]: < 1%
- inhibition of growth at 10 µM [25]: 59.9%
- inhibition of growth at 10 µM [26]: 58.4%
- inhibition of growth at 10 µM [27]: 79.2%
- inhibition of growth at 10 µM [28]: 31.1%
- inhibition of growth at 10 µM [29]: 17.5%
- inhibition of growth at 10 µM [30]: 85.2%
- inhibition of growth at 10 µM [31]: < 1%
- inhibition of growth at 10 µM [32]: < 1%
- inhibition of growth at 10 µM [33]: < 1%
- inhibition of growth at 10 µM [34]: 91.7%
- inhibition of growth at 10 µM [35]: 68.3%
- inhibition of growth at 10 µM [36]: 55.8%
- inhibition of growth at 10 µM [37]: < 11.1%
- inhibition of growth at 10 µM [38]: 82.6%
- inhibition of growth at 10 µM [39]: 14.9%
- inhibition of growth at 10 µM [40]: 35.1%
- inhibition of growth at 10 µM [41]: < 1%
- inhibition of growth at 10 µM [42]: 36.7%
- inhibition of growth at 10 µM [43]: < 1%
- inhibition of growth at 10 µM [44]: 68.8%
- inhibition of growth at 10 µM [45]: 15.3%
- inhibition of growth at 10 µM [46]: 31.1%

SMILES: Cc1cc(C)n(-c2nc(-c3ccc(Cl)cc3)c(C#N)c(N3CCOCC3)n2)n1
- inhibition of growth at 10 µM [1]: < 1%
- inhibition of growth at 10 µM [2]: 10.6%
- inhibition of growth at 10 µM [3]: 15.2%
- inhibition of growth at 10 µM [4]: 40.1%
- inhibition of growth at 10 µM [5]: < 1%
- inhibition of growth at 10 µM [6]: < 1%
- inhibition of growth at 10 µM [7]: 30.5%
- inhibition of growth at 10 µM [8]: 28.8%
- inhibition of growth at 10 µM [9]: 14.5%
- inhibition of growth at 10 µM [10]: < 1%
- inhibition of growth at 10 µM [11]: < 1%
- inhibition of growth at 10 µM [12]: < 1%
- inhibition of growth at 10 µM [13]: < 1%
- inhibition of growth at 10 µM [14]: 15.4%
- inhibition of growth at 10 µM [15]: 14.4%
- inhibition of growth at 10 µM [16]: < 16%
- inhibition of growth at 10 µM [17]: < 1%
- inhibition of growth at 10 µM [18]: 23.4%
- inhibition of growth at 10 µM [19]: < 1%
- inhibition of growth at 10 µM [20]: 16%
- inhibition of growth at 10 µM [21]: < 1%
- inhibition of growth at 10 µM [22]: 18.9%
- inhibition of growth at 10 µM [23]: 20.1%
- inhibition of growth at 10 µM [24]: < 1%
- inhibition of growth at 10 µM [25]: 12.8%
- inhibition of growth at 10 µM [26]: 19.9%
- inhibition of growth at 10 µM [27]: < 1%
- inhibition of growth at 10 µM [28]: 14%
- inhibition of growth at 10 µM [29]: 11.8%
- inhibition of growth at 10 µM [30]: 45.2%
- inhibition of growth at 10 µM [31]: < 1%
- inhibition of growth at 10 µM [32]: 28.1%
- inhibition of growth at 10 µM [33]: 17%
- inhibition of growth at 10 µM [34]: 14.3%
- inhibition of growth at 10 µM [35]: 46.3%
- inhibition of growth at 10 µM [36]: < 1%
- inhibition of growth at 10 µM [37]: < 1%
- inhibition of growth at 10 µM [38]: 13.3%
- inhibition of growth at 10 µM [39]: < 1%
- inhibition of growth at 10 µM [40]: 22.1%
- inhibition of growth at 10 µM [41]: 16%
- inhibition of growth at 10 µM [42]: < 1%
- inhibition of growth at 10 µM [43]: 12.3%
- inhibition of growth at 10 µM [44]: < 1%
- inhibition of growth at 10 µM [45]: 15.2%
- inhibition of growth at 10 µM [46]: 24.7%
